Only some compounds are listed: those with a hit (about 4.9% of all), similar ones and a draw of the others.
STAT1 act: STAT1 signaling activation | NIH 3T3 STAT1-luciferase reporter, IFN-gamma, luminescence; 100% = IFN-gamma alone, no compound | activation (% of control), % at 5.5 µM | actives 2.6% (n = 200,000);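 active = activation above the screen-wide mean activation plus 3 SD, cut at about 130% in these data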;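 also: raw ratio to IFN-gamma control signal so 100% means no change and 0% no light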
STAT1 blocker: inhibitors of IFN-gamma induced STAT1 signaling. NIH 3T3 STAT1-luciferase reporter, luminescence. inhibition, % at 5.5 µM. actives 0.35% (n = 200,000). AID 920;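 active = inhibition above a set limit, the mean inhibition across all tested compounds plus 3 SD, cut at about 34% in these data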;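 also: 0% = IFN-gamma with DMSO and 100% = IFN-gamma with 300 µM nifuroxazide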
STAT3 activator: increases IL-6 driven STAT3 reporter signal; U3A cells, IL-6 STAT3-luciferase reporter, luminescence; 100% = signal with IL-6 EC80 alone; activation (% of control), % at 5.6 µM; actives 0.91% (n = 190,000); AID 871;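 active = activation above the screen-wide mean of compound activation plus 3 SD, cut at about 130% in these data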;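 also: 0% = background luminescence of wells with medium and substrate only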
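Material: human U3A cells carrying STAT3-luciferase construct. Measured by: reporter luminescence signal. Timing: compound 1 h, then IL-6 6 h at 37 °C.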
STAT3 blocker: reduces IL-6 driven STAT3 reporter signal | U3A cells, IL-6 STAT3-luciferase reporter, luminescence; host cell line lacks STAT1 | inhibition, % at 5.5 µM | actives 0.89% (n = 190,000) | AID 862;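 active = inhibition above the mean inhibition across all screened compounds plus 3 SD, cut at about 44% in these data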;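 also: 0% = DMSO only wells and 100% = 100 µM nifuroxazide control wells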
APP 5'UTR act: APP 5'UTR luciferase reporter activation | activation, % at 2 µM | AID 1276 | SH-SY5Y APP 5'UTR luciferase reporter, luminescence; zero percent = DMSO vehicle wells | actives 1% (n = 190,000);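 active = activation above a set limit, based on mean plus 3 SD of controls, cut at about 140% in these data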
NF-kB neuron act: compounds increasing NF-kB expression in human neuronal cells | NF-kB reporter expression; hits give high values | fold change at 12.5 µM | actives 1.6% (n = 190,000) | AID 1239; in the data active = fold change above about 3.3
Numbers without * were called inactive; nt = no result shown.

SMILES	STAT1 act	STAT1 blocker	STAT3 activator	STAT3 blocker	APP 5'UTR act	NF-kB neuron act
COc1ccccc1OC(=O)c1cc(Cl)nc2ccccc12	105	-5	81	30	-3	1.4
O=C(/C=C/Nc1ccccc1C(=O)O)c1cccs1	143*	-47	94	6	50	0.98
O=C(CN1CCN(Cc2cccc(Cl)c2)C1=O)NCc1cccs1	96	4	105	7	6	1.5
O=C(CSCC(=O)N1CCCCC1)Nc1nc(-c2ccccc2)c(-c2ccccc2)s1	94	6	102	-2	-3	0.93
COc1ccc(S(=O)(=O)N2CCCCCC2)cc1Br	96	3	104	-3	-2	1.1
COC(=O)c1sccc1N/N=C/c1cccc(Oc2ccccc2)c1	138*	-37	97	1	176*	0.93
COc1ccc(OC)c(CN2CCN(Cc3cccc4ccccc34)CC2)c1	90	10	104	0	-3	0.97
COc1ccc2c(c1)OC/C(=C/c1cccs1)C2=O	147*	-52	94	12	131	6.9*
O=C(CSCc1ccccc1)N=Nc1c(O)[nH]c2ccccc12	104	-4	88	17	6	1.8
COc1ccc(/C(O)=C2/C(=O)C(=O)N(CCN3CCOCC3)C2c2ccccn2)cc1 (configuration not stated)	143*	-47	98	7	-16	1.3
Cc1ccc(CNC(=O)c2ccc3c(c2)NC(=O)C(N2CCOCC2)S3)cc1 (configuration not stated)	91	11	133*	-33	6	0.86
COC(=O)c1c(N(S(C)(=O)=O)S(C)(=O)=O)sc2c1CCN(c1ncc(C(F)(F)F)cc1Cl)C2	91	7	90	13	-6	3.4*
Cn1nc(-c2ccccc2)c2cc(C(=O)O)sc21	102	-2	100	8	-17	0.94
Oc1ccc(/C=N/Nc2cccc3cccnc23)c(O)c1	89	13	85	25	49	11*
Cc1cccc(C(=O)Nc2sc(C)c(-c3ccccc3)c2C#N)c1	133*	-36	94	11	27	3.5*
O=C1CCN(C(=O)/C=C/c2ccccc2)c2ccccc21	129*	-31	91	12	15	1.9
Cc1cc(NC(=O)c2ccc(-c3ccccc3F)o2)no1	144*	-50	99	5	58	2
Cc1ccc(NC(=O)Cn2nc(C)c3ccccc3c2=O)cc1F	108	-7	106	-2	-6	0.97
Cc1ccc2nc3sc(-c4nnc(-c5ccccc5[N+](=O)[O-])o4)c(N)c3cc2c1	89	14	82	28	-5	0.9
Cc1ccc(OCc2nnc(SC(C)C(=O)O)n2Cc2ccccc2)cc1 (configuration not stated)	97	2	106	-2	-12	0.92
Cc1ncoc1C(=O)N1CCc2c([nH]c3ccccc23)C1c1ccccc1F (configuration not stated)	91	8	130	-33	-8	1.3
CN(C)S(=O)(=O)Oc1cccc(C(=O)Nc2ccccc2Cl)c1	118	-19	95	6	39	1.9
Cc1ccc(-c2nc3ccccc3o2)cc1NC(=S)NC(=O)c1cccs1	118	-20	105	4	61	2.1
CCC(=O)N/C(N)=N/c1nc(C)c2cc(OC)ccc2n1	134*	-36	122	-21	27	1.5
O=C(CN1C(=O)CCC1=O)Nc1nc(-c2nc3ccccc3s2)cs1	131*	-32	100	0	52	1.2
SMILES	STAT1 act	STAT1 blocker	STAT3 activator	STAT3 blocker	APP 5'UTR act	NF-kB neuron act
CC(=O)Nc1cc(OC(C)=O)c2nonc2c1OC(C)=O	12	95*	105	-2	-17	nt
Cc1cccc(C(=O)Nc2sc3c(c2C#N)CCCCC3)c1	128	-30	82	24	178*	3.6*
CC(=O)c1ccc(Nc2cc(C)nc3ccccc23)cc1	110	-12	95	16	-42	1.2
O=C(NCCc1ccccc1)C1CCC(CNS(=O)(=O)c2cccs2)CC1 (configuration not stated)	95	4	102	0	38	1.1
O=C(N/N=C1\CCc2ccccc21)c1ccncc1	130*	-34	105	-6	55	1.3
Oc1ccc(N2CCN(C(=S)NCCc3ccccc3)CC2)cc1	87	15	98	14	-1	4.7*
Cc1ccccc1-c1nnc(SCc2ccccc2)o1	132*	-35	101	2	44	2.9
Cn1cccc1C(=O)OCc1cc(Cl)cc2c1OCOC2	145*	-49	107	-6	52	2.2
CCS(=O)(=O)N1CCN=C1SCc1cccnc1	108	-11	104	2	15	1.2
CC(C)Nc1nc(NC(C)C)nc(SCC(N)=O)n1	98	0	102	5	-12	0.98
O=C(Cc1c[nH]c2ccccc12)NCc1ccccc1F	103	-5	112	-11	0	1
CCn1c(C)nc2cc(C(=O)N/N=C(\C)c3ccccc3O)ccc21	137*	-43	93	16	56	1.4
N#C/C(=C\c1ccc([N+](=O)[O-])o1)c1nc2ccccc2[nH]1	84	18	105	-7	-97	1.5
Cc1cccc(OCCN2C(=O)C(=O)c3cc(C)ccc32)c1	114	-15	92	15	-93	3.8*
O=C(NCc1ccco1)c1cccs1	98	2	112	-12	24	1.3
O=C(Nc1ccc(Cl)cc1)NC1CCCCC1	138*	-43	115	-15	46	2.6
CCS(=O)(=O)N1Cc2ccccc2CC1C(=O)Nc1nc2c(C)cccc2s1 (configuration not stated)	104	-4	106	-4	11	0.95
CN(N=Nc1ccc([N+](=O)[O-])cc1)c1ccccc1	139*	-44	83	24	52	2.8
N/C(=N\OC(=O)c1ccc([N+](=O)[O-])cc1)c1cccnc1	121	-24	89	15	25	1.7
COc1cc(C=O)ccc1OCCCOc1ccccc1[N+](=O)[O-]	130*	-34	109	-10	1	2
N#Cc1cnn2c(-c3ccc(Cl)cc3Cl)ccnc12	96	2	101	10	5	1.2
Cc1ccc(N2NC(C)(c3cccs3)NC2=S)cc1 (configuration not stated)	118	-20	94	7	53	3.3*
Cc1nn(-c2ccccc2)c(C)c1/C=N/NC(=O)c1cccs1	140*	-44	92	10	50	1.3
O=C(CN(C(=O)CSc1nc2ccccc2o1)c1ccccc1)NC1CCCCC1	100	0	105	5	1	1.1
N/C(=N\OC(=O)c1ccc(Cl)c(Cl)c1)c1ccccn1	131*	-35	102	2	140*	4.5*
CCOc1ccccc1N=c1oc2cc(O)ccc2cc1C(=O)NCC1CCCO1 (configuration not stated)	101	-1	84	23	12	0.63
Cc1ccc(-c2cc(N)n[nH]2)cc1	107	-8	131	-36	-8	1.4
COc1ccc(-c2[nH]ncc2CNC(C)c2cn(C)nc2C)c(F)c1 (configuration not stated)	103	-5	98	3	9	1

High-throughput results (PubChem BioAssay)
